# Results collected from several papers.
# Lines come from different studies, so protocols differ.
Compound,organism,test,test system,conditions,quantity,value
C[n+]1ccc(/C=C2\Sc3ccccc3N2CCCN2CCCCC2)c2ccccc21.[I-],Pseudomonas aeruginosa,"microbial growth, broth dilution",ATCCBAA2108,drug-resistant strain,MIC,64 µg/mL
CCCCCOc1ccc(-c2cc(-c3ccc(C(=O)N[C@H]4C[C@@H](O)[C@@H](O)NC(=O)[C@@H]5[C@@H](O)[C@@H](C)CN5C(=O)[C@H]([C@H](O)CC(N)=O)NC(=O)[C@H]([C@H](O)[C@@H](O)c5ccc(O)c(OS(=O)(=O)O)c5)NC(=O)[C@@H]5C[C@@H](O)CN5C(=O)[C@H]([C@@H](C)O)NC4=O)cc3)no2)cc1,Kluyveromyces marxianus,biofilm formation,,1 µg/mL,inhibition,53%
CC[C@H](C)[C@H]1C(=O)N2CCC[C@H]2C(=O)O[C@H](C(C)(C)C)C[C@@H](C)C[C@H](O)[C@H](C)C2=N[C@@H](CCC(=O)N[C@@H](Cc3ccc(OC)cc3)C(=O)N(C)[C@@H](C)C(=O)N1C)CS2,Zika virus,viral replication,Huh7.5,24 h,IC50,0.015 µM
[2H]C([2H])(c1cc(F)c(F)cc1F)n1c(=O)n(Cc2ncn(C)n2)c(=O)[nH]/c1=N\c1cc2cn(C)nc2cc1Cl,Alphacoronavirus 1,"viral replication, inhibitor, qPCR",CRFK,,EC50,~50 µM
CCOC(=O)c1cc(-c2cccc(NC(=O)Nc3ccc(Cl)c(Cl)c3)c2)on1,Mycobacteroides abscessus,"microbial growth, broth dilution",ATCC19977,48 h,MIC,> 64 µg/mL
O=C(N[C@H](CO)[C@H](O)c1ccc([N+](=O)[O-])cc1)C(Cl)Cl,Bacillus,"microbial growth, broth dilution",ATCC27859,18 h,MIC,0.98 µg/mL
COC(=O)c1cc(-c2cccc(NC(=O)Nc3ccc(F)c(F)c3)c2)on1,Mycobacteroides abscessus,"microbial growth, broth dilution",ATCC19977,48 h,MIC,> 64 µg/mL
O=C(N[C@H](CO)[C@H](O)c1ccc([N+](=O)[O-])cc1)C(Cl)Cl,Bacillus,"microbial growth, broth dilution",ATCC27859,,MIC,0.98 µg/mL
CC1CCN(CCCN2/C(=C/c3cc[n+](C)c4ccccc34)Sc3ccccc32)CC1.[I-],Pseudomonas aeruginosa,"microbial growth, broth dilution",ATCCBAA2108,drug-resistant strain,MIC,16 µg/mL
COC(=O)c1cc(-c2cccc(NC(=O)Nc3ccc(Cl)c(C(F)(F)F)c3)c2)on1,Mycobacteroides abscessus,"microbial growth, broth dilution",ATCC19977,48 h,MIC,> 64 µg/mL
